Results of several laboratories.
Each line is one published result; the experiments were not run side by side.
CSNK1D: Casein kinase I isoform delta (CSNK1D, Homo sapiens, UniProt P48730)
PLCD1: 1-phosphatidylinositol 4,5-bisphosphate phosphodiesterase delta-1 (PLCD1, Homo sapiens, UniProt P51178)
HTR2C: 5-hydroxytryptamine receptor 2C (HTR2C, Homo sapiens, UniProt P28335)
FLT3 ITD: Receptor-type tyrosine-protein kinase FLT3 (FLT3, Homo sapiens, UniProt P36888, ITD)
FLT3 D835Y: Receptor-type tyrosine-protein kinase FLT3 (FLT3, Homo sapiens, UniProt P36888, D835Y)

Compound	target	assay	setting	measurement	value
CN(C)C(=O)c1cc2cnc(Nc3ccc(C(=O)NCCCCCCOc4cccc5c4C(=O)N(C4CCC(=O)NC4=O)C5=O)cc3)nc2n1C1CCCC1 (centres unmarked)	Aurora kinase C (AURKC, Homo sapiens, UniProt Q9UQB9)	binding, competition with immobilised ligand	–	Kd	< 0.2 µM
c1ccc(CNCc2ccc(CN3CCCNCCNCCCNCC3)cc2)nc1	CSNK1D	binding, SPR	–	Kd	> 50 µM
CCOC(=O)c1cc(-c2ccc(OCC)cc2)oc1-c1ccc(Cl)cc1	PLCD1	ligand displacement, FP	–	Ki	> 100 µM
N#Cc1ccccc1C#CCO	CSNK1D	binding, SPR	–	Kd	> 50 µM
CCCNC(=O)c1ccc2c3c1C(CC(F)(F)F)CN3CCNC2 (racemic)	5-hydroxytryptamine receptor 2B (HTR2B, Homo sapiens, UniProt P41595)	ligand displacement, radioligand	cell membranes	Ki	2.25 µM
C#CCOc1cccc(C(=O)CC(SCc2cccc(Br)c2)C(=O)O)c1 (centres unmarked)	PLCD1	ligand displacement, FP	–	Ki	710 µM
COc1cc2c3c(c1OC)-c1c(OC)ccc(O)c1CC3N(C)CC2 (centres unmarked)	HTR2C	cell-free assay, radioligand	–	Ki	4.3 µM
COc1ccc(C(=O)CC(SCc2ccc(Cl)cc2)C(=O)O)cc1 (centres unmarked)	PLCD1	ligand displacement, FP	–	Ki	> 1000 µM
Cc1n[nH]c2ccc3nc(-c4ccc(C(=O)NCCN(C)C)cn4)c4c(c3c12)CCCCC4	FLT3 ITD	enzyme activity, inhibitor	–	IC50	0.419 µM
CCOc1ccc(C(=O)CC(SCc2ccccc2)C(=O)O)cc1 (centres unmarked)	PLCD1	ligand displacement, FP	–	Ki	> 1000 µM
COCCNC(=O)c1ccc(-c2nc3ccc4[nH]ncc4c3c3c2CCCC3)cc1	FLT3 ITD	enzyme activity, inhibitor	–	IC50	0.664 µM
CNC(=O)c1ccc(OC)c(Br)c1	CSNK1D	binding, SPR	–	Kd	> 50 µM
O=C(NCCN1CCCCC1)c1ccc(-c2nc3ccc4[nH]ncc4c3c3c2CCCC3)cc1	FLT3 ITD	enzyme activity, inhibitor	–	IC50	0.741 µM
CCOc1ccc(C(=O)CC(SCc2cccc(Br)c2)C(=O)O)cc1 (centres unmarked)	PLCD1	ligand displacement, FP	–	Ki	630 µM
c1ccc(-c2nnc(NCc3ccccn3)o2)cc1	CSNK1D	binding, SPR	–	Kd	> 50 µM
Cc1n[nH]c2ccc3nc(-c4ccc(C(=O)N(C)CCN(C)C)cc4)c4c(c3c12)CCC(F)(F)C4	FLT3 ITD	enzyme activity, inhibitor	–	IC50	> 1 µM
O=C(NC1CCCCC1)C(=O)c1c[nH]c2ccccc12	CSNK1D	binding, SPR	–	Kd	5.7 µM
CN(C)CCNC(=O)c1ccc(-c2nc3ccc4[nH]ncc4c3c3c2CCCCC3)c(F)c1	FLT3 D835Y	enzyme activity, inhibitor	–	IC50	0.007 µM
Brc1cnc2nccnc2c1	CSNK1D	binding, SPR	–	Kd	> 50 µM
CCOc1ccc(C(=O)CC(SCc2ccc(Cl)cc2)C(=O)O)cc1 (centres unmarked)	PLCD1	ligand displacement, FP	–	Ki	780 µM
CN(C)CCNC(=O)c1ccc(-c2nc3ccc4[nH]ncc4c3c3c2CCCC3)cc1	FLT3 ITD	enzyme activity, inhibitor	–	IC50	0.086 µM
Oc1ccc(C2CNCCN2)cc1 (centres unmarked)	CSNK1D	binding, SPR	–	Kd	> 50 µM
COc1cc2c3c(c1OC)-c1c(OC)ccc(Br)c1CC3N(C)CC2 (centres unmarked)	HTR2C	cell-free assay, radioligand	–	Ki	2.2 µM
CCOc1cccc(C(=O)CC(SCc2cccc(Br)c2)C(=O)O)c1 (centres unmarked)	PLCD1	ligand displacement, FP	–	Ki	605 µM
O=C(NCC1CC1)c1ccc(-c2nc3ccc4[nH]ncc4c3c3c2CCCC3)cc1	FLT3 ITD	enzyme activity, inhibitor	–	IC50	> 1 µM
COc1cccc(C(=O)CC(SCc2ccc(Cl)cc2)C(=O)O)c1 (centres unmarked)	PLCD1	ligand displacement, FP	–	Ki	> 1000 µM
N#Cc1ccc(O)cc1F	CSNK1D	binding, SPR	–	Kd	20 to 50 µM
COc1cc2c3c(c1OC)-c1c(OC)ccc(N4CCOCC4)c1CC3N(C)CC2 (centres unmarked)	HTR2C	cell-free assay, radioligand	–	Ki	2.71 µM
Cc1n[nH]c2ccc3nc(-c4ccc(C(=O)NCCN(C)C)cc4F)c4c(c3c12)CCCC4	FLT3 D835Y	enzyme activity, inhibitor	–	IC50	0.005 µM
